Measured values as given in ChEMBL document CHEMBL3243995, “Synthesis of phenolic group containing analogues of porcine secretin and their immunological properties” (J Med Chem, 1977).
Where a SMILES comes first, the peptide text is derived from it. The star is where a group is joined. Desaminotyrosyl = O=C(CCc1ccc(O)cc1)*

What was measured:
[1] = Retardation factor of the compound using 1-BuOH-AcOH-H2O at ratio of 4:1:5 as solvent system by thin layer chromatography; format: physicochemical
How it was run: (§1)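 Thin-layer chromatography spots were detected with Sakaguchi, Pauly, chlorine-tolidine and ninhydrin reagents.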

[2] = Retardation factor of the compound using 1-BuOH-pyridine-AcOH-H2O at ratio of 30:20:6:24 as solvent system by thin layer chromatography; format: physicochemical; how it was run: as §1
[3] = tested on: Canis familiaris; assay: Induction of pancreatic juice secretion in iv dosed anesthetized dog relative to natural porcine secretin; format: functional, Canis lupus familiaris
How it was run: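 Anesthetized dogs received the synthetic peptides by intravenous injection. The volume of pancreatic juice secreted was compared with that produced by pure natural porcine secretin. Responses were evaluated in four-point assays.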

Molecule	Rf [1]	Rf [2]	Activity [3] [%]
H-HSDGTFTSELSRLRDSARLQRLLQGLV-NH2 [listing 1 of 2 here]	0.19	0.58	–
H-HSDGTFTSELSRLRDSARLQRLLQGLV-NH2 [listing 2 of 2 here]	–	–	107.5
H-YSDGTFTSELSRLRDSARLQRLLQGLV-NH2	0.2	0.56	4.3
H-YHSDGTFTSELSRLRDSARLQRLLQGLV-NH2	0.18	0.52	25.6
CC(C)C[C@H](NC(=O)CNC(=O)[C@H](CCC(N)=O)NC(=O)[C@H](CC(C)C)NC(=O)[C@H](CC(C)C)NC(=O)[C@H](CCCNC(=N)N)NC(=O)[C@H](CCC(N)=O)NC(=O)[C@H](CC(C)C)NC(=O)[C@H](CCCNC(=N)N)NC(=O)[C@H](C)NC(=O)[C@H](CO)NC(=O)[C@H](CC(=O)O)NC(=O)[C@H](CCCNC(=N)N)NC(=O)[C@H](CC(C)C)NC(=O)[C@H](CCCNC(=N)N)NC(=O)[C@H](CO)NC(=O)[C@H](CC(C)C)NC(=O)[C@H](CCC(=O)O)NC(=O)[C@H](CO)NC(=O)[C@@H](NC(=O)[C@H](Cc1ccccc1)NC(=O)[C@@H](NC(=O)CNC(=O)[C@H](CC(=O)O)NC(=O)[C@H](CO)NC(=O)[C@H](Cc1cnc[nH]1)NC(=O)CCc1ccc(O)cc1)[C@@H](C)O)[C@@H](C)O)C(=O)N[C@H](C(N)=O)C(C)C (Desaminotyrosyl-HSDGTFTSELSRLRDSARLQRLLQGLV-NH2)	0.2	0.58	4.1
H-HSDGTYTSELSRLRDSARLQRLLQGLV-NH2	0.18	0.56	1.3
